Data as given in ChEMBL document CHEMBL1125724, “Potential anti-AIDS agents. Synthesis and antiviral activity of naphthalenesulfonic acid derivatives against HIV-1 and HIV-2” (1991).
≈ marks a conversion by molar mass, not a printed value.

How the values were obtained:
MT4 [1] = test: Cell viability at a concentration of 4(4.3) ug/mL (uM).; type: functional, Homo sapiens
MT4 [2] = test: Compound tested for its inhibition of HIV-1 induced cytopathogenicity in MT-4 cells.; type: functional; settings: Homo sapiens, read-out: ED50 (the source's name)
Method in brief: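 MT-4 cells infected with HIV-1 (HTLV-III_B) at MOI 0.02 and incubated 4 days with a range of compound concentrations. Viable cells were counted by MTT. ED50 is the 50% antiviral dose from inhibition of virus-induced cytopathogenicity, given as the mean of two separate experiments.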

MT4 [3] = test: Compound was evaluated for inhibitory effect against MT-4 cells of HIV-1 at a concentration of 100(107) ug/mL (uM).; type: functional, Homo sapiens
Method in brief: (§1)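 HIV-1 (HTLV-III_B) infected MT-4 cells at multiplicity of infection 0.02, incubated with a range of compound concentrations for 4 days. Viable cells counted by MTT method. Per-concentration inhibition of virus-induced cytopathogenicity; values are means of two separate experiments.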

[4] = biological target: Human immunodeficiency virus type 1 reverse transcriptase (Human immunodeficiency virus 1) (UniProt Q72547); test: Compound tested for % inhibition of cell-free HIV-1 Reverse Transcriptase at a concentration of 4.3 uM
Method in brief: (§2)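 HIV-1 RT from partially purified, concentrated disrupted virions. Reaction at 37 °C for 30 min in 50 mM Tris-HCl pH 8.4, 2 mM DTT, 100 mM KCl, 10 mM MgCl2, 0.1% Triton X-100, with 1 µCi [methyl-3H]dTTP (30 Ci/mmol) and 0.01 unit poly(rA)·oligo(dT). Stopped with 5% TCA; precipitate collected on glass-fiber filters and counted by liquid scintillation. Experimental variation at most 10%.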

[5] = biological target: Human immunodeficiency virus type 1 reverse transcriptase (Human immunodeficiency virus 1) (UniProt Q72547); test: Compound tested for % inhibition of cell-free HIV-1 Reverse Transcriptase at a concentration of 535 uM; method in brief: as §2
[6] = tested on: Human immunodeficiency virus 1; test: Compound tested for % inhibition of giant cell formation at a concentration of 107 uM
MT4 [7] = test: Compound was evaluated for inhibitory effect against MT-4 cells of HIV-2 at a concentration of 100(107) ug/mL (uM).; type: functional, Homo sapiens
Method in brief: (§3)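 HIV-2 (ROD strain) infected MT-4 cells at multiplicity of infection 0.02, incubated with a range of compound concentrations for 4 days. Viable cells counted by MTT method. Per-concentration inhibition of virus-induced cytopathogenicity; values are means of two separate experiments.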

MT4 [8] = test: Compound was evaluated for inhibitory effect against MT-4 cells of HIV-2 at a concentration of 4(4.3) ug/mL (uM).; type: functional, Homo sapiens; method in brief: as §3
MT4 [9] = test: Compound was evaluated for inhibitory effect against MT-4 cells of HIV-2 at a concentration of 20(21.4) ug/mL (uM).; type: functional, Homo sapiens; method in brief: as §3
[10] = biological target: Human immunodeficiency virus type 1 reverse transcriptase (Human immunodeficiency virus 1) (UniProt Q72547); test: Compound tested for % inhibition of cell-free HIV-1 Reverse Transcriptase at a concentration of 21.4 uM.; method in brief: as §2
MT4 [11] = test: Compound tested for its inhibition of HIV-2 induced cytopathogenicity in MT-4 cells.; type: functional; settings: Homo sapiens, read-out: ED50 (the source's name)
Method in brief: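 MT-4 cells infected with HIV-2 (ROD) at MOI 0.02 and incubated 4 days with a range of compound concentrations. Viable cells were counted by MTT. ED50 is the dose giving 50% inhibition of virus-induced cytopathogenicity, given as the mean of two separate experiments.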

MT4 [12] = test: Cell viability at a concentration of 20(21.4) ug/mL (uM).; type: functional, Homo sapiens
MT4 [13] = test: Compound was evaluated for inhibitory effect against MT-4 cells of HIV-1 at a concentration of 0.8(0.9) ug/mL (uM).; type: functional, Homo sapiens; method in brief: as §1
MT4 [14] = test: Compound tested for its ability to reduce viability of mock-infected MT-4 cells.; type: functional; settings: Homo sapiens, read-out: CD50 (the source's name)
Method in brief: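 Mock-infected MT-4 cells were incubated 4 days with a range of compound concentrations, and viability was read by MTT. CD50 is the 50% cytotoxic dose from reduced viability, given as the mean of two separate experiments.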

MT4 [15] = test: Cell viability at a concentration of 100(107) ug/mL (uM).; type: functional, Homo sapiens
[16] = biological target: Human immunodeficiency virus type 1 reverse transcriptase (Human immunodeficiency virus 1) (UniProt Q72547); test: Inhibitory dose at a concentration 535 uM cell-free HIV-1 Reverse Transcriptase; method in brief: as §2
MT4 [17] = test: Compound was evaluated for inhibitory effect against MT-4 cells of HIV-1 at a concentration of 4(4.3) ug/mL (uM).; type: functional, Homo sapiens; method in brief: as §1
MT4 [18] = test: Compound was evaluated for inhibitory effect against MT-4 cells of HIV-1 at a concentration of 20(21.4) ug/mL (uM).; type: functional, Homo sapiens; method in brief: as §1
MT4 [19] = test: Compound was evaluated for inhibitory effect against MT-4 cells of HIV-2 at a concentration of 0.8(0.9) ug/mL (uM).; type: functional, Homo sapiens; method in brief: as §3
MT4 [20] = test: Cell viability at a concentration of 0.8(0.9) ug/mL (uM).; type: functional, Homo sapiens
[21] = biological target: Human immunodeficiency virus type 1 reverse transcriptase (Human immunodeficiency virus 1) (UniProt Q72547); settings: 350 uM
[22] = biological target: Human immunodeficiency virus type 1 reverse transcriptase (Human immunodeficiency virus 1) (UniProt Q72547); settings: 14 uM
[23] = biological target: Human immunodeficiency virus type 1 reverse transcriptase (Human immunodeficiency virus 1) (UniProt Q72547); settings: 350 uM; remark: listed apart in the source
[24] = biological target: Human immunodeficiency virus type 1 reverse transcriptase (Human immunodeficiency virus 1) (UniProt Q72547); settings: 2.8 uM

For `O=C(CCCCCCCCCCC(=O)Nc1cc(S(=O)(=O)O)cc2cc(S(=O)(=O)[O-])cc(O)c12)Nc1cc(S(=O)(=O)O)cc2cc(S(=O)(=O)[O-])cc(O)c12.[Na+].[Na+]`, the Cell viability (MT4 [1]) was 5, the EC50 (MT4 [2]) was 39 µg/mL and the Inhibition (MT4 [3]) was 100%. For the same compound, the inhibition [4] was 15%, the inhibition [5] was 100% and the inhibition [6] was 99%. For the same compound, the Inhibition (MT4 [7]) was 100%, the Inhibition (MT4 [8]) was 3% and the Inhibition (MT4 [9]) was 4%. The inhibition [10] was 44%, the EC50 (MT4 [11]) was 43 µg/mL and the Cell viability (MT4 [12]) was 9. The Inhibition (MT4 [13]) was 0%, the CC50 (MT4 [14]) was over 100 µg/mL and the Cell viability (MT4 [15]) was 0. For the same compound, the ID50 [16] was 160 µg/mL, the Inhibition (MT4 [17]) was 2% and the Inhibition (MT4 [18]) was 14%. It also gave an Inhibition (MT4 [19]) of 3% and a Cell viability (MT4 [20]) of 4.

`Cc1ccc(C(=O)Nc2ccc(S(=O)(=O)O)c3cc(S(=O)(=O)O)cc(S(=O)(=O)O)c23)cc1NC(=O)c1cccc(NC(=O)Nc2cccc(C(=O)Nc3cc(C(=O)Nc4ccc(S(=O)(=O)O)c5cc(S(=O)(=O)O)cc(S(=O)(=O)O)c45)ccc3C)c2)c1` was tested, and the inhibition [21] was 92%, the inhibition [22] was 22% and the ID50 [23] was 42 µg/mL (≈ 32.4 µM). The inhibition [24] was 18%.
